# Laboratory results taken from publication PMC7076145 (Journal of Advanced Research, 2020).
# Experiments:
# T-cell proliferation = assay: T-cells proliferation assay; type: cell-based, human; details: for IC50: Homo sapiens, T-cell, 48 h, read-out: IC50 against T-cell proliferation
# Procedure, shortened: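 PBMCs came from heparinized healthy human blood. Blood was diluted 1:1 with RPMI-1640, layered on LSM and spun at 400 g for 20 min at 25 °C. The buffy layer was washed at 4 °C and resuspended in RPMI with 5% FBS. Cells were activated with PHA-L, given test compound at several concentrations in triplicate, and incubated 2 days at 37 °C, 5% CO2. Alamar Blue (one-tenth volume) was added for 4 h; absorbance read at 570 and 600 nm.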
# [1] = test system: cytokine (TNF-α) production in human leukemia cell line (THP-1); assay: Cytokine; type: cell-based; details: THP-1 cells, LPS 50 ng/mL, 240 min; for inhibition of cytokine (TNF-α) production: test concentration not given
# Procedure, shortened: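 THP-1 cells grown in RPMI-1640 with 50 µM mercaptoethanol, 1 mM sodium pyruvate, 10% FBS, 5.5 mM glucose, 2 mM L-glutamine and 10 mM HEPES, then plated at 70% confluency. Cells differentiated to macrophage-like cells with PMA 20 ng/mL for 24 h (37 °C, 5% CO2). E. coli LPS B added with test compound for 240 min. Supernatant TNF-α measured by human DuoSet ELISA.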
# [2] = human T-lymphocytes, phytohemagglutinin-L 7.5 μg/mL, 2 days
Compound,inhibition of cytokine (TNF-α) production [1] [%],activity against T-cell proliferation (in words) (T-cell proliferation; [2]),also measured
"CC(=O)OC1CC[C@H]2[C@@H]3C[C@H](O)[C@H]4CC(=O)C=C(C)[C@]4(C)[C@H]3CC[C@]12C (stereo partly drawn) [Compound 2, 6α-Hydroxy-1-methyl-3-oxo-5α-androst-1-en-17-yl acetate]",73.4 ± 0.6,,IC50 (T-cell proliferation): 68.9 ± 0.02 µg/mL
"CC(=O)OC1C[C@@H](O)[C@H]2[C@@H]3CC[C@H]4CC(=O)C=C(C)[C@]4(C)[C@H]3CC[C@]12C (stereo partly drawn) [Compound 6, 15β-Hydroxy-1-methyl-3-oxo-5α-androst-1-en-17-yl acetate]",37.8 ± 1.1,inactive,
"CC(=O)O[C@H]1CC[C@H]2[C@@H]3CC[C@H]4CC(=O)C=C(C)[C@]4(C)[C@H]3CC[C@]12C [Compound 1, Metenolone acetate, reference compound]",62.5 ± 4.4,inactive,
"CC1=CC(=O)C[C@H]2CC[C@H]3[C@@H]4CC[C@H](O)[C@@]4(C)CC[C@@H]3[C@@]12C [Compound 9, 17β-Hydroxy-1-methyl-3-oxo-5β-androst-1-en]",,,activity against cytokine (TNF-α) production (in words) [1]: inactive
"C[C@]12C=CC(=O)C=C1CC[C@@H]1[C@@H]2[C@@H](O)C[C@@]2(C)[C@H]1CC[C@]2(O)C(=O)CO [prednisolone, reference compound]",,,IC50 (T-cell proliferation): 3.51 ± 0.03 µg/mL
"CC1=CC(=O)C[C@H]2CC[C@@H]3[C@H](CC[C@]4(C)C(=O)CC[C@@H]34)[C@@]12C [Compound 10, 1-Methyl-5β-androst-1-en-3,17-dione]",73.2 ± 0.3,,
"CC(=O)OC1CC[C@H]2[C@@H]3[C@@H](O)C[C@H]4CC(=O)C=C(C)[C@]4(C)[C@H]3CC[C@]12C (stereo partly drawn) [Compound 4, 7β-Hydroxy-1-methyl-3-oxo-5α-androst-1-en-17-yl acetate]",33.5 ± 6.6,inactive,
17β-Hydroxy-1-methyl-3-oxo-5α-androst-1-en [Compound 8],69.7 ± 1.4,,IC50 against T-cell proliferation (T-cell proliferation; [2]): 21.1 ± 0.04 µg/mL
"CC1=CC(=O)C[C@@H]2C[C@H](O)[C@H]3[C@@H]4[C@H](O)C[C@H](O)[C@@]4(C)CC[C@@H]3[C@@]12C [Compound 14, 7β,15β,17β-trihydroxy-1-methyl-3-oxo-5α-androst-1-en]",52.9 ± 2.4,,
"C[C@H]1CC(=O)C[C@@H]2CC[C@H]3[C@@H]4CC[C@H](O)[C@@]4(C)CC[C@@H]3[C@]21C [Compound 13, 17β-Hydroxy-1α-methyl-5α-androstan-3-one]",,,activity against cytokine (TNF-α) production (in words) [1]: inactive
"CC1=CC(=O)C=C2CC[C@@H]3[C@H](C[C@@H](O)[C@]4(C)[C@@H](O)CC[C@@H]34)[C@@]12C [Compound 11, 12β,17β-Dihydroxy-1-methyl-3-oxoandrosta-1,4-dien]",60.1 ± 3.3,,
"CC1=CC(=O)C=C2CC[C@@H]3[C@H](CC[C@]4(C)[C@@H](O)CC[C@@H]34)[C@@]12C [Compound 7, 17β-Hydroxy-1-methyl-3-oxoandrosta-1,4-dien]",46.6 ± 5.2,inactive,
